# Data from ChEMBL document CHEMBL1140225, “Design of annulated pyrazoles as inhibitors of HIV-1 reverse transcriptase” (J Med Chem, 2008).
# pEC50, pIC50: −log10 of the molar value.
# How the values were obtained:
# [1] = tested on: Human immunodeficiency virus; experiment: Antiviral activity against wild type HIV HXB2 in human MT4 cells assessed as protection against virus-induced cell death after 5 days by MTT assay; assay type: functional, organism-based; details: Human immunodeficiency virus 1, MT4, 120 h
# [2] = tested on: Human immunodeficiency virus; experiment: Antiviral activity against wild type HIV HXB2 in human MT4 cells assessed as protection against virus-induced cell death after 5 days by MTT assay in presence of 40% human serum; assay type: functional, organism-based; details: Human immunodeficiency virus 1, MT4, 120 h
# [3] = tested on: Human immunodeficiency virus; experiment: Antiviral activity against NNRTI-resistant HIV HXB2 with reverse transcriptase 190S mutation in human MT4 cells assessed as protection against virus-induced cell death after 5 days by MTT assay; assay type: functional, organism-based; details: Human immunodeficiency virus 1, MT4, 120 h
# Outline: (§1)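 MT4 cells in log-phase growth (2 × 10⁶) infected with HXB2-strain HIV at 0.0001 infectious units/cell for 1 h at 37 °C, washed in PBS, then plated at 3.5 × 10⁴ cells/well. Serial 2-fold dilutions, four replicates, final 625-1.22 nM, in RPMI 1640/10% FCS. Incubated 5 days at 37 °C, 5% CO₂. MTT added for 2 h, absorbance read at 540/690 nm. % protection vs uninfected and virus controls; IC50 taken from plot against log concentration.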
# [4] = tested on: Human immunodeficiency virus; experiment: Antiviral activity against NNRTI-resistant HIV HXB2 with reverse transcriptase 100I mutation in human MT4 cells assessed as protection against virus-induced cell death after 5 days by MTT assay; assay type: functional, organism-based; details: Human immunodeficiency virus 1, MT4, 120 h; outline: as §1
# [5] = tested on: Human immunodeficiency virus; experiment: Antiviral activity against NNRTI-resistant HIV HXB2 with reverse transcriptase 101E mutation in human MT4 cells assessed as protection against virus-induced cell death after 5 days by MTT assay; assay type: functional, organism-based; details: Human immunodeficiency virus 1, MT4, 120 h; outline: as §1
# [6] = tested on: Human immunodeficiency virus; experiment: Antiviral activity against NNRTI-resistant HIV HXB2 with reverse transcriptase 225H mutation in human MT4 cells assessed as protection against virus-induced cell death after 5 days by MTT assay; assay type: functional, organism-based; details: Human immunodeficiency virus 1, MT4; outline: as §1
# [7] = tested on: Human immunodeficiency virus; experiment: Antiviral activity against NNRTI-resistant HIV HXB2 with reverse transcriptase 103N mutation in human MT4 cells assessed as protection against virus-induced cell death after 5 days by MTT assay; assay type: functional, organism-based; details: Human immunodeficiency virus 1, MT4, 120 h; outline: as §1
# [8] = tested on: Human immunodeficiency virus; experiment: Antiviral activity against NNRTI-resistant HIV HXB2 with reverse transcriptase 106A mutation in human MT4 cells assessed as protection against virus-induced cell death after 5 days by MTT assay; assay type: functional, organism-based; details: Human immunodeficiency virus 1, MT4, 120 h; outline: as §1
# [9] = tested on: Human immunodeficiency virus; experiment: Antiviral activity against NNRTI-resistant HIV HXB2 with reverse transcriptase 138K mutation in human MT4 cells assessed as protection against virus-induced cell death after 5 days by MTT assay; assay type: functional, organism-based; details: Human immunodeficiency virus 1, MT4, 120 h; outline: as §1
# [10] = tested on: Human immunodeficiency virus; experiment: Antiviral activity against NNRTI-resistant HIV HXB2 with reverse transcriptase 188H mutation in human MT4 cells assessed as protection against virus-induced cell death after 5 days by MTT assay; assay type: functional, organism-based; details: Human immunodeficiency virus 1, MT4; outline: as §1
# [11] = tested on: Human immunodeficiency virus; experiment: Antiviral activity against NNRTI-resistant HIV HXB2 isolate 16 with reverse transcriptase K103, P225 mutation in human MT4 cells assessed as protection against virus-induced cell death after 5 days by MTT assay; assay type: functional, organism-based; details: Human immunodeficiency virus 1, MT4, 120 h
# [12] = tested on: Human immunodeficiency virus; experiment: Antiviral activity against NNRTI-resistant HIV HXB2 isolate 17 with reverse transcriptase A98, K103, Y181 mutation in human MT4 cells assessed as protection against virus-induced cell death after 5 days by MTT assay; assay type: functional, organism-based; details: Human immunodeficiency virus 1, MT4, 120 h
# [13] = tested on: Human immunodeficiency virus; experiment: Antiviral activity against NNRTI-resistant HIV HXB2 isolate 20 with reverse transcriptase K103, Y181 mutation in human MT4 cells assessed as protection against virus-induced cell death after 5 days by MTT assay; assay type: functional, organism-based; details: Human immunodeficiency virus 1, MT4, 120 h
# [14] = tested on: Human immunodeficiency virus; experiment: Antiviral activity against NNRTI-resistant HIV HXB2 isolate 21 with reverse transcriptase K103, V179, Y181 mutation in human MT4 cells assessed as protection against virus-induced cell death after 5 days by MTT assay; assay type: functional, organism-based; details: Human immunodeficiency virus 1, MT4, 120 h
# [15] = tested on: Human immunodeficiency virus; experiment: Antiviral activity against NNRTI-resistant HIV HXB2 isolate 29 with reverse transcriptase K103, Y181 mutation in human MT4 cells assessed as protection against virus-induced cell death after 5 days by MTT assay; assay type: functional, organism-based; details: Human immunodeficiency virus 1, MT4, 120 h
# [16] = Clearance in rat at 0.5 mg/kg, iv; details: in vivo
# [17] = Clearance in dog at 0.5 mg/kg, iv; details: in vivo
# [18] = Half life in rat at 0.5 mg/kg, iv; details: in vivo
# [19] = Half life in dog at 0.5 mg/kg, iv; details: in vivo
# [20] = Clearance in monkey at 0.5 mg/kg, iv; details: rhesus monkey, in vivo
# [21] = Half life in monkey at 0.5 mg/kg, iv; details: rhesus monkey, in vivo
# [22] = Volume of distribution at steady state in rat at 0.5 mg/kg, iv; details: in vivo, read-out: Vdss
# [23] = Volume of distribution at steady state in dog at 0.5 mg/kg, iv; details: in vivo, read-out: Vdss
# [24] = Volume of distribution at steady state in monkey at 0.5 mg/kg, iv; details: rhesus monkey, in vivo, read-out: Vdss
# [25] = tested on: Human immunodeficiency virus; experiment: Antiviral activity against […] HIV HXB2 with reverse transcriptase […]/Tyr181Cys mutation in human MT4 cells assessed as protection against virus-induced cell death after 5 days by MTT assay; assay type: functional, organism-based; details: Human immunodeficiency virus 1, MT4, 120 h
# [26] = molecular target: Human immunodeficiency virus type 1 reverse transcriptase (Human immunodeficiency virus 1, UniProt Q72547); experiment: Inhibition of RNA-dependent DNA polymerase activity of wild type HIV1 reverse transcriptase by SPA
# [27] = molecular target: Human immunodeficiency virus type 1 reverse transcriptase (Human immunodeficiency virus 1, UniProt Q72547, K103N/Y181C); experiment: Inhibition of RNA-dependent DNA polymerase activity of HIV1 reverse transcriptase Lys103Asn/Tyr181Cys mutant by SPA
# [28] = tested on: Human immunodeficiency virus; experiment: Antiviral activity against NNRTI-resistant HIV HXB2 with reverse transcriptase 190A mutation in human MT4 cells assessed as protection against virus-induced cell death after 5 days by MTT assay; assay type: functional, organism-based; details: Human immunodeficiency virus 1, MT4, 120 h; outline: as §1
# [29] = tested on: Human immunodeficiency virus; experiment: Antiviral activity against NNRTI-resistant HIV HXB2 with reverse transcriptase 108I mutation in human MT4 cells assessed as protection against virus-induced cell death after 5 days by MTT assay; assay type: functional, organism-based; details: Human immunodeficiency virus 1, MT4, 120 h; outline: as §1
# [30] = tested on: Human immunodeficiency virus; experiment: Antiviral activity against NNRTI-resistant HIV HXB2 with reverse transcriptase 179D mutation in human MT4 cells assessed as protection against virus-induced cell death after 5 days by MTT assay; assay type: functional, organism-based; details: Human immunodeficiency virus 1, MT4, 120 h; outline: as §1
# [31] = tested on: Human immunodeficiency virus; experiment: Antiviral activity against NNRTI-resistant HIV HXB2 with reverse transcriptase 227L mutation in human MT4 cells assessed as protection against virus-induced cell death after 5 days by MTT assay; assay type: functional, organism-based; details: Human immunodeficiency virus 1, MT4, 120 h; outline: as §1
# [32] = tested on: Human immunodeficiency virus; experiment: Antiviral activity against NNRTI-resistant HIV HXB2 with reverse transcriptase 236L mutation in human MT4 cells assessed as protection against virus-induced cell death after 5 days by MTT assay; assay type: functional, organism-based; details: Human immunodeficiency virus 1, MT4, 120 h; outline: as §1
# [33] = tested on: Human immunodeficiency virus; experiment: Antiviral activity against NNRTI-resistant HIV HXB2 with reverse transcriptase 181C mutation in human MT4 cells assessed as protection against virus-induced cell death after 5 days by MTT assay; assay type: functional, organism-based; details: Human immunodeficiency virus 1, MT4, 120 h; outline: as §1
# [34] = tested on: Human immunodeficiency virus; experiment: Antiviral activity against NNRTI-resistant HIV HXB2 with reverse transcriptase 181I mutation in human MT4 cells assessed as protection against virus-induced cell death after 5 days by MTT assay; assay type: functional, organism-based; details: Human immunodeficiency virus 1, MT4, 120 h; outline: as §1
# [35] = Inhibition of RNA-dependent DNA polymerase activity of HIV1 reverse transcriptase Tyr181Cys mutant by SPA; set-up: species or system Human immunodeficiency virus 1
# Outline: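 Purified recombinant RT (1-3 nM final) with 18nt biotinylated DNA primer (32 nM) on a 47nt RNA template (64 nM). Run 30 min at 30 °C, stopped with EDTA, product captured on streptavidin SPA beads. IC50 by sigmoidal regression.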
# [36] = molecular target: Human immunodeficiency virus type 1 reverse transcriptase (Human immunodeficiency virus 1, UniProt Q72547, K103N); experiment: Inhibition of RNA-dependent DNA polymerase activity of HIV1 reverse transcriptase Lys103Asn mutant by SPA
smiles,measurement,setting,value
N#Cc1cc(Cl)cc(Oc2c(Cl)ccc(Cc3n[nH]c4nnccc34)c2F)c1,pEC50,[1],9.00
same,pEC50,[2],8.30
same,pEC50,[3],> 9.00
same,pEC50,[4],> 9.00
same,pEC50,[5],8.70
same,pEC50,[6],> 9.00
same,pEC50,[7],> 9.00
same,pEC50,[8],8.70
same,pEC50,[9],8.70
same,pEC50,[10],> 9.00
same,pIC50,[11],8.52
same,pIC50,[12],8.30
same,pIC50,[13],8.40
same,pIC50,[14],8.52
same,pIC50,[15],8.70
same,clearance,[16],2.9 mL/min/kg
same,clearance,[17],4.6 mL/min/kg
same,half-life,[18],4.2 h
same,half-life,[19],5.6 h
same,clearance,[20],1.3 mL/min/kg
same,half-life,[21],12.2 h
same,Vd,[22],0.91 L/kg
same,Vd,[23],0.99 L/kg
same,Vd,[24],1.21 L/kg
N#Cc1cc(Cl)cc(Oc2c(Br)ccc(Cc3n[nH]c4ncccc34)c2F)c1,pEC50,[25],7.92
same,pEC50,[1],9.00
same,pIC50,[26],8.10
N#Cc1cc(Cl)cc(Oc2c(Br)ccc(Cc3n[nH]c4c(N)cccc34)c2F)c1,pEC50,[25],7.08
same,pEC50,[1],8.10
same,pIC50,[27],7.66
same,pIC50,[26],7.62
O=C1Nc2ccc(Cl)cc2[C@@](C#CC2CC2)(C(F)(F)F)O1 [EFAVIRENZ],pEC50,[2],7.74
same,pEC50,[28],8.22
same,pEC50,[3],< 7.00
same,pEC50,[4],8.15
same,pEC50,[5],7.92
same,pEC50,[6],9.00
same,pEC50,[7],7.18
same,pEC50,[8],8.22
same,pEC50,[29],8.52
same,pEC50,[30],8.10
same,pEC50,[31],9.00
same,pEC50,[32],> 9.00
same,pEC50,[9],8.70
same,pEC50,[10],8.40
same,pEC50,[33],8.52
same,pEC50,[34],8.70
Cc1cc(C#N)cc(C)c1Oc1nc(Nc2ccc(C#N)cc2)nc(N)c1Br [ETRAVIRINE],pIC50,[11],9.00
same,pIC50,[12],7.85
same,pIC50,[13],8.15
same,pIC50,[14],7.77
same,pIC50,[15],8.52
N#Cc1cc(C#N)cc(Oc2c(Br)ccc(Cc3n[nH]c4nnccc34)c2F)c1,pEC50,[25],8.52
same,pEC50,[1],9.00
N#Cc1cc(Cl)cc(Oc2c(Br)ccc(Cc3n[nH]c4cnccc34)c2F)c1,pEC50,[25],7.74
same,pEC50,[1],8.70
same,pIC50,[27],8.05
same,pIC50,[26],8.30
N#Cc1cc(Cl)cc(Oc2c(Br)ccc(Cc3n[nH]c4c(C#N)cccc34)c2F)c1,pEC50,[25],7.28
same,pEC50,[1],8.30
same,pIC50,[27],7.82
same,pIC50,[26],7.62
Cc1cc(C#N)cc(Oc2ccc(Cc3n[nH]c4nnccc34)cc2Br)c1,pIC50,[35],6.10
same,pIC50,[36],6.92
same,pEC50,[25],< 7.00
same,pEC50,[1],7.77
N#Cc1cc(Cl)cc(Oc2c(Br)ccc(Cc3n[nH]c4nccnc34)c2F)c1,pEC50,[25],< 7.00
same,pEC50,[1],> 7.60
same,pIC50,[27],7.85
same,pIC50,[26],8.52
Cn1ccc2c(Cc3ccc(Br)c(Oc4cc(Cl)cc(C#N)c4)c3F)n[nH]c2c1=O,pEC50,[25],7.01
same,pEC50,[1],8.40
same,pIC50,[27],7.92
same,pIC50,[26],8.10
